≈ marks a conversion by molar mass, not a printed value.
Legend:
[1] = system: Staphylococcus aureus; assay: Antibacterial activity against fluoroquinolone resistant Staphylococcus aureus 4-FQR3M BSA643 expressing GyrA Ser84Leu mutant and GrlA Ser80Tyr and Glu84Gly mutant; assay type: functional
Outline: (§1)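 Read-out is the minimum inhibitory concentration (MIC), reported in μg/mL, from standard antimicrobial susceptibility testing.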

[2] = Inhibition of Staphylococcus aureus topoisomerase 4 by decatenation assay
Outline: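 Enzyme activity was measured by topoisomerase IV decatenation using S. aureus enzyme. Inhibition is reported as a concentration in μM.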

[3] = system: Staphylococcus aureus; assay: Antibacterial activity against fluoroquinolone resistant Staphylococcus aureus 5-FQR4M BSA678 expressing GyrA Ser84Leu and Ser85Pro mutant and GrlA Ser80Phe and Glu84Lys mutant; assay type: functional; outline: as §1
[4] = Cytotoxicity against human Hep2 cell line after 72 hrs; assay type: cell-based; conditions: HEp-2 cells
Outline: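 Human laryngeal epidermoid carcinoma Hep2 cells were exposed for 72 h.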

[5] = system: Staphylococcus aureus; assay: Antibacterial activity against fluoroquinolone resistant Staphylococcus aureus 2-FQR2M NY2746 expressing GyrA Ser84Leu mutant and GrlA Ser80Phe mutant; assay type: functional; outline: as §1
[6] = system: Staphylococcus aureus; assay: Antibacterial activity against fluoroquinolone resistant Staphylococcus aureus 3-FQR3M ATCC 700699 expressing GyrA Ser84Leu mutant and Glu409Lys mutant and GrlA Ser80Phe mutant; assay type: functional; outline: as §1
[7] = system: Staphylococcus aureus; assay: Antibacterial activity against fluoroquinolone resistant Staphylococcus aureus 1-FQR2M BK2384 expressing GyrA Ser84Leu mutant and GrlA Ser80Phe mutant; assay type: functional; outline: as §1
[8] = system: Staphylococcus aureus; assay: Antibacterial activity against methicillin-resistant Staphylococcus aureus ATCC 700699; assay type: functional; outline: as §1
[9] = system: Staphylococcus aureus; assay: Antibacterial activity against methicillin-sensitive Staphylococcus aureus ATCC 29213; assay type: functional; outline: as §1
[10] = molecular target: DNA gyrase (Staphylococcus aureus, UniProt P0A0K8+P20831); assay: Inhibition of Staphylococcus aureus DNA gyrase by supercoiling assay; assay type: protein-complex assay
[11] = Cytotoxicity against human HepG2 cell line after 72 hrs; assay type: cell-based; conditions: HepG2 cells
[12] = Cytotoxicity against […] CHO cell line after 72 hrs; assay type: cell-based, Cricetulus griseus; conditions: chinese hamster, CHO cells
[13] = Cytotoxicity against human HeLa cell line after 72 hrs; assay type: cell-based; conditions: HeLa cells
[14] = system: Staphylococcus aureus; assay: Antimicrobial activity against fluoroquinolone sensitive Staphylococcus aureus; assay type: functional
Outline: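 Standard susceptibility testing. The read-out is the minimum inhibitory concentration, reported in μg/mL.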

[15] = system: Staphylococcus aureus; assay: Antimicrobial activity against fluoroquinolone resistant Staphylococcus aureus; assay type: functional; outline: as §1

Row | Compound | CC50 at 72 h [4] [µM] | MIC [8] [µg/mL] | MIC [9] [µg/mL] | IC50 [10] [µM] | other results
1 | COc1c(N2C[C@@H]3CCCN[C@@H]3C2)c(F)cc2c(=O)c(C(=O)O)cn(C3CC3)c12 [MOXIFLOXACIN] | > 100 | 4 (≈ 9.96 µM) | 0.06 (≈ 0.149 µM) |  | MIC [1]: 16 µg/mL (≈ 39.9 µM); IC50 [2]: 1 µM; MIC [3]: > 64 µg/mL; MIC [5]: 8 µg/mL (≈ 19.9 µM); MIC [6]: 4 µg/mL (≈ 9.96 µM); MIC [7]: 1 µg/mL (≈ 2.49 µM)
2 | COc1ccc2nccc(C(O)CC[C@@H]3CCN(CCSc4ccc(C(=O)O)[se]4)C[C@@H]3C(=O)O)c2c1 (mixture of isomers) | > 100 | > 64 | > 64 | > 100 | 
3 | O=C(O)c1cn(C2CC2)c2cc(N3CCNCC3)c(F)cc2c1=O [CIPROFLOXACIN] | > 100 | 64 (≈ 193 µM) | 0.25 (≈ 0.754 µM) |  | MIC [1]: 256 µg/mL (≈ 773 µM); IC50 [2]: 3 µM; MIC [3]: 128 µg/mL (≈ 386 µM); MIC [5]: 256 µg/mL (≈ 773 µM); MIC [6]: 64 µg/mL (≈ 193 µM); MIC [7]: 64 µg/mL (≈ 193 µM)
4 | COC(=O)[C@H]1CN(CCSc2sccc2P(=O)(OC(C)C)OC(C)C)CC[C@H]1CCC(=O)c1ccnc2ccc(OC)cc12 |  | > 32 |  |  | 
5 | COC(=O)[C@H]1CN(CCSc2ccc(C(F)F)[se]2)CC[C@H]1CCC(=O)c1ccnc2ccc(OC)cc12 |  | > 32 |  |  | 
6 | COc1ccc2nccc([C@H](O)CC[C@@H]3CCN(CCSc4sccc4P(=O)(OC(C)C)OC(C)C)C[C@@H]3C(=O)O)c2c1 (mixture of isomers) | 34 | > 64 | > 64 |  | 
7 | COC(=O)[C@H]1CN(CCSc2cccs2)CC[C@H]1CCC(=O)c1ccnc2ccc(OC)cc12 |  | > 32 |  |  | 
8 | COC(=O)[C@H]1CN(CCC(=O)N2CCCCC2)CC[C@H]1CCC(=O)c1ccnc2ccc(OC)cc12 |  | > 32 |  |  | 
9 | COc1ccc2nccc(C(O)CC[C@@H]3CCN(CCC(=O)N4CCCCC4)C[C@@H]3C(=O)O)c2c1 (mixture of isomers) | > 100 | 32 | 32 | 10.6 | 
10 | COc1ccc2nccc([C@@H](O)CC[C@@H]3CCN(CCSc4ccc(C#N)[se]4)C[C@@H]3C(=O)O)c2c1 (mixture of isomers) | 48 | 32 | 32 | 36.6 | 
11 | COc1ccc2nccc([C@@H](O)CC[C@@H]3CCN(CCSc4ccc(C(F)F)[se]4)C[C@@H]3C(=O)O)c2c1 (mixture of isomers) | 39 | 16 | 32 | 21.2 | 
12 | COc1ccc2nccc([C@H](O)CC[C@@H]3CCN(CCSc4cccs4)C[C@@H]3C(=O)O)c2c1 (mixture of isomers) | > 100 | 0.5 | 1 | 3.3 | MIC [1]: 1 µg/mL; IC50 [2]: 23 µM; MIC [3]: 4 µg/mL; CC50 at 72 h [11]: > 100 µM; MIC [5]: 1 µg/mL; MIC [6]: 0.5 µg/mL; CC50 at 72 h [12]: > 100 µM; MIC [7]: 1 µg/mL; CC50 at 72 h [13]: > 100 µM
13 | COC(=O)[C@H]1CN(CCS(=O)(=O)c2ccc[se]2)CC[C@H]1CCC(=O)c1ccnc2ccc(OC)cc12 |  | > 32 |  |  | 
14 | COC(=O)[C@H]1CN(CCSc2ccco2)CC[C@H]1CCC(=O)c1ccnc2ccc(OC)cc12 |  | > 32 |  |  | 
15 | COC(=O)[C@H]1CN(CCSc2ccc[se]2)CC[C@H]1CCC(=O)c1ccnc2ccc(OC)cc12 |  | > 32 |  |  | 
16 | COC(=O)[C@H]1CN(CCSc2ccc(C#N)[se]2)CC[C@H]1CCC(=O)c1ccnc2ccc(OC)cc12 |  | > 32 |  |  | 
17 | COc1ccc2nccc([C@@H](O)CC[C@@H]3CCN(CCSc4sccc4P(=O)(O)O)C[C@@H]3C(=O)O)c2c1 (mixture of isomers) | > 94 | > 64 | > 64 |  | 
18 | COc1ccc2nccc([C@@H](O)CC[C@@H]3CCN(CCSc4cccs4)C[C@@H]3C(=O)O)c2c1 (mixture of isomers) | > 100 | 0.13 | 0.25 | 1.4 | MIC [1]: 0.25 µg/mL; IC50 [2]: 45 µM; MIC [3]: 0.5 µg/mL; CC50 at 72 h [11]: > 100 µM; MIC [5]: 0.25 µg/mL; MIC [6]: 0.13 µg/mL; MIC90 [14]: 1 µg/mL; CC50 at 72 h [12]: > 100 µM; MIC [7]: 0.25 µg/mL; MIC90 [15]: 0.5 µg/mL; CC50 at 72 h [13]: > 100 µM
19 | COc1ccc2nccc([C@@H](O)CC[C@@H]3CCN(CCSc4ccc[se]4)C[C@@H]3C(=O)O)c2c1 (mixture of isomers) | > 100 | 0.25 | 0.25 | 0.4 | MIC [1]: 0.5 µg/mL; IC50 [2]: 64 µM; MIC [3]: 1 µg/mL; CC50 at 72 h [11]: > 100 µM; MIC [5]: 0.5 µg/mL; MIC [6]: 0.25 µg/mL; CC50 at 72 h [12]: > 100 µM; MIC [7]: 0.25 µg/mL; CC50 at 72 h [13]: > 100 µM
20 | COc1ccc2nccc([C@H](O)CC[C@@H]3CCN(CCSc4ccc[se]4)C[C@@H]3C(=O)O)c2c1 (mixture of isomers) | > 100 | 0.5 | 0.5 | 0.7 | MIC [1]: 1 µg/mL; IC50 [2]: 69 µM; MIC [3]: 2 µg/mL; CC50 at 72 h [11]: > 100 µM; MIC [5]: 1 µg/mL; MIC [6]: 0.5 µg/mL; CC50 at 72 h [12]: > 100 µM; MIC [7]: 1 µg/mL; CC50 at 72 h [13]: > 100 µM
21 | COc1ccc2nccc([C@H](O)CC[C@@H]3CCN(CCSc4sccc4P(=O)(O)O)C[C@@H]3C(=O)O)c2c1 (mixture of isomers) | > 100 | > 64 | > 64 | > 100 | 
22 | COc1ccc2nccc([C@@H](O)CC[C@@H]3CCN(CCS(=O)(=O)c4ccc[se]4)C[C@@H]3C(=O)O)c2c1 (mixture of isomers) | > 100 | > 64 | > 64 | > 100 | 
23 | COc1ccc2nccc([C@@H](O)CC[C@@H]3CCN(CCSc4sccc4P(=O)(OC(C)C)OC(C)C)C[C@@H]3C(=O)O)c2c1 (mixture of isomers) | > 98 | > 64 | > 64 | > 100 | 
24 | CO/N=C1\CN(c2nc3c(cc2F)c(=O)c(C(=O)O)cn3C2CC2)CC1CN (configuration not stated) [GEMIFLOXACIN] |  | 4 (≈ 10.3 µM) | 0.03 (≈ 0.077 µM) |  | MIC [1]: 32 µg/mL (≈ 82.2 µM); IC50 [2]: 0.4 µM; MIC [3]: 64 µg/mL (≈ 164 µM); MIC [5]: 32 µg/mL (≈ 82.2 µM); MIC [6]: 4 µg/mL (≈ 10.3 µM); MIC [7]: 1 µg/mL (≈ 2.57 µM)
25 | COc1ccc2nccc([C@H](O)CC[C@@H]3CCN(CCSc4ccc(C=O)[se]4)C[C@@H]3C(=O)O)c2c1 (mixture of isomers) | > 100 | 16 | 16 | 8.9 | 
26 | COc1ccc2nccc([C@H](O)CC[C@@H]3CCN(CCSc4ccc(C#N)[se]4)C[C@@H]3C(=O)O)c2c1 (mixture of isomers) | 65 | > 64 | > 64 |  | 
27 | COc1ccc2nccc([C@H](O)CC[C@@H]3CCN(CCS(=O)(=O)c4ccc[se]4)C[C@@H]3C(=O)O)c2c1 (mixture of isomers) | > 100 | > 64 | > 64 |  | 
